Experimental data published in ChEMBL document CHEMBL5724801, “EUbOPEN Chemogenomics Library - Multiplex” (2024).
Several values for one entry are separate records, joined by “and”; a condition that tells them apart may be missing. Identical values can stand only once.

Test system: Fibroblast
Experiment: Multiplex assay against human fibroblast
Type: toxicity, cell-based
Method in brief: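 With compound added, live cells were imaged on a CQ1 microscope at 37°C and 5% CO2; staining with Hoechst33342, BioTracker Green Microtubule Cytoskeleton Dye, MitoTracker Red and Annexin V Alexa Fluor 680 had been done at seeding. The CellPathfinder machine-learning gating scheme split cells into Hoechst high-intensity objects or normal cells, normal cells into healthy, pyknosed or fragmented nuclei, and pyknosed cells into mitotic or apoptotic. The tubulin, mitochondrial-mass and membrane-permeability phenotypes are per cents of healthy-nucleus cells.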

[1] = 12 h, 1 µM, compound concentration 1 uM
[2] = 12 h, 10 µM, compound concentration 10 uM
[3] = 24 h, 1 µM, compound concentration 1 uM
[4] = 24 h, 10 µM, compound concentration 10 uM
[5] = 48 h, 1 µM, compound concentration 1 uM
[6] = 48 h, 10 µM, compound concentration 10 uM

COc1cc(Nc2ncc3c(n2)-c2ccc(Cl)cc2C(c2c(F)cccc2OC)=NC3)ccc1C(=O)O [ALISERTIB]
Population Apoptotic (%) [1]: 39% and 42%
Population Fragmented Nuclei (%) [1]: 11% and 18%
Population Healthy Nuclei (%) [1]: 66% and 47%
Population Hoechst High Intensity Objects (%) [1]: 1% and 8%
Population Membrane Permeable-Phenotype (%) [1]: 2% and 7%
Population Mitochondria Different-Phenotype (%) [1]: 4% and 7%
Population Mitotic Cells (%) [1]: 60% and 57%
Population Normal (%) [1]: 98% and 91%
Population Pyknosed Nuclei (%) [1]: 21% and 33%
Population Tubulin-Different-Phenotype (%) [1]: 23% and 41%
Population Apoptotic (%) [2]: 56% and 48%
Population Fragmented Nuclei (%) [2]: 28% and 35%
Population Healthy Nuclei (%) [2]: 47% and 30%
Population Hoechst High Intensity Objects (%) [2]: 13% and 8%
Population Membrane Permeable-Phenotype (%) [2]: 1% and 4%
Population Mitochondria Different-Phenotype (%) [2]: 22% and 16%
Population Mitotic Cells (%) [2]: 43% and 51%
Population Normal (%) [2]: 86% and 91%
Population Pyknosed Nuclei (%) [2]: 24% and 33%
Population Tubulin-Different-Phenotype (%) [2]: 69% and 64%
Total Cell Count [2]: 209 and 89
Population Apoptotic (%) [3]: 36% and 48%
Population Fragmented Nuclei (%) [3]: 12% and 26%
Population Healthy Nuclei (%) [3]: 69% and 47%
Population Hoechst High Intensity Objects (%) [3]: 2% and 4%
Population Membrane Permeable-Phenotype (%) [3]: 2% and 4%
Population Mitochondria Different-Phenotype (%) [3]: 6%
Population Mitotic Cells (%) [3]: 63% and 51%
Population Normal (%) [3]: 97% and 95%
Population Pyknosed Nuclei (%) [3]: 18% and 26%
Population Tubulin-Different-Phenotype (%) [3]: 28% and 47%
Total Cell Count [3]: 123
Population Apoptotic (%) [4]: 64% and 56%
Population Fragmented Nuclei (%) [4]: 29% and 45%
Population Healthy Nuclei (%) [4]: 44% and 36%
Population Hoechst High Intensity Objects (%) [4]: 13% and 5%
Population Membrane Permeable-Phenotype (%) [4]: 1% and 0%
Population Mitochondria Different-Phenotype (%) [4]: 24% and 9%
Population Mitotic Cells (%) [4]: 35% and 43%
Population Normal (%) [4]: 86% and 94%
Population Pyknosed Nuclei (%) [4]: 25% and 18%
Population Tubulin-Different-Phenotype (%) [4]: 68% and 71%
Total Cell Count [4]: 191 and 93
Population Apoptotic (%) [5]: 57% and 38%
Population Fragmented Nuclei (%) [5]: 15% and 33%
Population Healthy Nuclei (%) [5]: 65% and 42%
Population Hoechst High Intensity Objects (%) [5]: 5%
Population Membrane Permeable-Phenotype (%) [5]: 4% and 7%
Population Mitochondria Different-Phenotype (%) [5]: 5%
Population Mitotic Cells (%) [5]: 42% and 61%
Population Normal (%) [5]: 94%
Population Pyknosed Nuclei (%) [5]: 19% and 24%
Population Tubulin-Different-Phenotype (%) [5]: 32% and 54%
Total Cell Count [5]: 115
Population Apoptotic (%) [6]: 84% and 66%
Population Fragmented Nuclei (%) [6]: 38% and 37%
Population Healthy Nuclei (%) [6]: 35% and 51%
Population Hoechst High Intensity Objects (%) [6]: 23% and 8%
Population Membrane Permeable-Phenotype (%) [6]: 5% and 2%
Population Mitochondria Different-Phenotype (%) [6]: 37% and 15%
Population Mitotic Cells (%) [6]: 15% and 33%
Population Normal (%) [6]: 76% and 91%
Population Pyknosed Nuclei (%) [6]: 26% and 11%
Population Tubulin-Different-Phenotype (%) [6]: 80% and 65%
Total Cell Count [6]: 188 and 85

CN(C)Cc1cccc(NC(=C2C(=O)Nc3cc(C(=O)N(C)C)ccc32)c2ccccc2)c1
Population Fragmented Nuclei (%) [1]: 12.28% and 5.26%
Population Healthy Nuclei (%) [1]: 63.16% and 78.47%
Population Hoechst High Intensity Objects (%) [1]: 0%
Population Membrane Permeable-Phenotype (%) [1]: 4.17% and 9.15%
Population Mitochondria Different-Phenotype (%) [1]: 12.5% and 7.93%
Population Mitotic Cells (%) [1]: 91.07% and 67.65%
Population Normal (%) [1]: 100%
Population Pyknosed Nuclei (%) [1]: 24.56% and 16.27%
Population Tubulin-Different-Phenotype (%) [1]: 20.14% and 25%
Total Cell Count [1]: 228 and 209
Population Apoptotic (%) [2]: 15.09% and 31.43%
Population Fragmented Nuclei (%) [2]: 12.72% and 8.65%
Population Healthy Nuclei (%) [2]: 64.04% and 80.13%
Population Hoechst High Intensity Objects (%) [2]: 0%
Population Membrane Permeable-Phenotype (%) [2]: 8.22% and 6.4%
Population Mitochondria Different-Phenotype (%) [2]: 23.97% and 16.8%
Population Mitotic Cells (%) [2]: 84.91% and 68.57%
Population Normal (%) [2]: 100%
Population Pyknosed Nuclei (%) [2]: 23.25% and 11.22%
Population Tubulin-Different-Phenotype (%) [2]: 54.79% and 75.6%
Total Cell Count [2]: 228 and 312
Population Fragmented Nuclei (%) [3]: 10.42% and 4.72%
Population Healthy Nuclei (%) [3]: 77.5% and 83.96%
Population Hoechst High Intensity Objects (%) [3]: 0%
Population Membrane Permeable-Phenotype (%) [3]: 1.08% and 2.81%
Population Mitochondria Different-Phenotype (%) [3]: 4.84% and 10.11%
Population Mitotic Cells (%) [3]: 93.1% and 75%
Population Normal (%) [3]: 100%
Population Pyknosed Nuclei (%) [3]: 12.08% and 11.32%
Population Tubulin-Different-Phenotype (%) [3]: 11.29% and 23.03%
Total Cell Count [3]: 240 and 212
Population Apoptotic (%) [4]: 13.33% and 25%
Population Healthy Nuclei (%) [4]: 66.94% and 85.67%
Population Hoechst High Intensity Objects (%) [4]: 0%
Population Membrane Permeable-Phenotype (%) [4]: 8.43% and 2.18%
Population Mitochondria Different-Phenotype (%) [4]: 24.7% and 21.82%
Population Mitotic Cells (%) [4]: 86.67% and 75%
Population Normal (%) [4]: 100%
Population Pyknosed Nuclei (%) [4]: 18.15% and 9.97%
Population Tubulin-Different-Phenotype (%) [4]: 63.25% and 79.64%
Total Cell Count [4]: 248 and 321
Population Apoptotic (%) [5]: 26.67% and 31.25%
Population Fragmented Nuclei (%) [5]: 11.31% and 7.86%
Population Healthy Nuclei (%) [5]: 83.21% and 85.15%
Population Hoechst High Intensity Objects (%) [5]: 0%
Population Membrane Permeable-Phenotype (%) [5]: 0.88% and 7.18%
Population Mitotic Cells (%) [5]: 73.33% and 68.75%
Population Normal (%) [5]: 100%
Population Pyknosed Nuclei (%) [5]: 5.47% and 6.99%
Population Tubulin-Different-Phenotype (%) [5]: 7.46% and 16.92%
Total Cell Count [5]: 274 and 229
Population Apoptotic (%) [6]: 33.33% and 64.71%
Population Fragmented Nuclei (%) [6]: 14.48% and 6.69%
Population Healthy Nuclei (%) [6]: 77.44% and 87.9%
Population Hoechst High Intensity Objects (%) [6]: 0%
Population Membrane Permeable-Phenotype (%) [6]: 1.3% and 2.9%
Population Mitochondria Different-Phenotype (%) [6]: 11.3% and 9.42%
Population Mitotic Cells (%) [6]: 66.67% and 35.29%
Population Normal (%) [6]: 100%
Population Pyknosed Nuclei (%) [6]: 8.08% and 5.41%
Population Tubulin-Different-Phenotype (%) [6]: 43.48% and 85.14%
Total Cell Count [6]: 297 and 314
